Publication PMC4301979 (Nature chemical biology, 2015)

Assays:
[1] = tested on: additional off-targets (serine hydrolase activities); assay: ABPP-SILAC of serine hydrolase activities in COLO205 cells treated in situ; format: cell-based, human; conditions: 1 μM, 4 h, 37 °C
[2] = molecular target: T1, ABHD16A (Homo sapiens, UniProt O95870); assay: as above; format: cell-based; conditions: 1 μM, 4 h, 37 °C
T1 sequence (O95870 1-558): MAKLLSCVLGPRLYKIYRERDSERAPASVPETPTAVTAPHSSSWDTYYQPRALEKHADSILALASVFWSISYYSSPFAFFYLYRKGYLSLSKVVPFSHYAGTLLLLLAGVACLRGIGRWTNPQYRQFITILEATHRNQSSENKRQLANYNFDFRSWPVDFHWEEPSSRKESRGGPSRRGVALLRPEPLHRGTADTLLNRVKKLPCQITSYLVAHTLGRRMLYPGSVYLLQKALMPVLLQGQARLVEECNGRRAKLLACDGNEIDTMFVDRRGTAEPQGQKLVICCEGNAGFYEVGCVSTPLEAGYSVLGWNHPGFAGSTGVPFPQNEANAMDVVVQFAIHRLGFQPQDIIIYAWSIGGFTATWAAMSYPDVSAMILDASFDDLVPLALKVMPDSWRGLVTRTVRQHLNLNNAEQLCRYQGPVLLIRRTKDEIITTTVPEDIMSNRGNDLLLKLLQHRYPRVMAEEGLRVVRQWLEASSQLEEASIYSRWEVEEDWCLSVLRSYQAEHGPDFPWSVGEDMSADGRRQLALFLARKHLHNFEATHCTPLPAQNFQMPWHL

[3] = molecular target: T1, ABHD16A; assay: gel-based ABPP of LCLs treated in situ; format: cell-based; conditions: 1 µM, 4 h in situ
[4] = molecular target: T2, mouse ABHD16A (Mus musculus, UniProt Q9Z1Q2); assay: competitive gel-based ABPP, mouse ABHD16A-transfected HEK293T proteome; format: binding
T2 sequence (Q9Z1Q2 1-558): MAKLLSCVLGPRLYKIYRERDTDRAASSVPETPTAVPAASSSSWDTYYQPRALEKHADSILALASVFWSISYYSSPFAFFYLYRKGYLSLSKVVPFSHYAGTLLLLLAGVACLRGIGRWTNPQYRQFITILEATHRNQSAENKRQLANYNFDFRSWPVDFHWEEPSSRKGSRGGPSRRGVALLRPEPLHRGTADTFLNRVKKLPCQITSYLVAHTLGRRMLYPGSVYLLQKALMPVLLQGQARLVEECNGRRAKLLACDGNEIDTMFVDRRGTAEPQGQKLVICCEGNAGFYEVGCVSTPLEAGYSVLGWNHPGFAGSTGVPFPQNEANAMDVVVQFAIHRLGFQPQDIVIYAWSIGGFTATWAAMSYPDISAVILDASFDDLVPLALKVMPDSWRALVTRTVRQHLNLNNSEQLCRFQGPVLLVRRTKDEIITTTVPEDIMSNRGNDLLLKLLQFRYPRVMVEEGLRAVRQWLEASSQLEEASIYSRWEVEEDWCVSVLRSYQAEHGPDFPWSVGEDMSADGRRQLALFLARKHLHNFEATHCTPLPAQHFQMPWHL

[5] = tested on: PS lipase activity of mouse peritoneal macrophages; assay: PS lipase activity of membrane proteomes of peritoneal macrophages; format: biochemical; conditions: vehicle- and LPS-stimulated macrophages; 1 µM, 30 min, 37 °C
Method in brief: (§1)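 Membrane proteome (20 μg) incubated with 100 μM lipid substrate in PBS (100 μL), shaking, […] for 30 min. Quenched with 2:1 CHCl3:MeOH and internal standard, then extracted twice. Product quantified by LC-QTOF-MS, ESI negative mode, as peak area relative to internal standard. Non-enzymatic rate from heat-denatured proteome (95 °C, 15 min) subtracted.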

[6] = tested on: COLO205 cells; assay: LC-MS-based lipid profiling of treated cells; format: cell-based, human; conditions: COLO205, 1 μM, 4 h
Method in brief: (§2)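 Cells grown in RPMI 1640 with 10% FCS and penicillin-streptomycin. 3 x 10^6 cells washed, then exposed to test compound (1 μM) or DMSO for 4 h at 37 °C, 5% CO2, in serum-free, phenol red-free RPMI. Media and cells extracted with 2:1 CHCl3:MeOH plus internal standards. Lipids quantified by LC-MS MRM (ESI) as peak area versus unnatural internal standard, normalized to cell number.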

[7] = molecular target: T1, ABHD16A; assay: competitive gel-based ABPP, K562 cells treated in situ; format: cell-based; conditions: in situ IC50 for ABHD16A, 4 h treatment, 37 °C
[8] = molecular target: T1, ABHD16A; assay: PS substrate; format: biochemical; conditions: 95% interval for the reported IC50 value, human ABHD16A PS lipase activity
[9] = tested on: thioglycollate-elicited mouse peritoneal macrophages; assay: secreted cytokines of thioglycollate-elicited peritoneal macrophages; format: cell-based; conditions: 4 h
Method in brief: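 Peritoneal macrophages elicited by thioglycollate from wild-type, ABHD12−/− or ABHD16A−/− mice. 2 x 10^6 cells allowed to adhere 2 h, then washed. Test compound (1 μM) or DMSO applied for 4 h in serum-free, phenol red-free RPMI, then LPS (5 μg/mL, 7 h, in PBS). Cytokines measured in 0.5 mL harvested medium by mouse single-analyte ELISA.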

[10] = molecular target: T1, ABHD16A; assay: biochemical; format: binding
[11] = tested on: PS lipase activity of human LCLs; assay: PS lipase activity of membrane proteomes of lymphoblast cell lines; format: biochemical; conditions: 1 µM, 30 min, 37 °C; all LCL samples
Method in brief: as §1

[12] = tested on: human lymphoblast cell lines (LCLs); assay: targeted LC-MS analysis of lyso-PS in LCLs; format: cell-based; conditions: 1 μM, 4 h
Method in brief: as §2

[13] = tested on: thioglycollate-elicited mouse peritoneal macrophages; assay: cellular and secreted lyso-PS of thioglycollate-elicited peritoneal macrophages; format: cell-based; conditions: 4 h
Method in brief: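 Thioglycollate-elicited peritoneal macrophages from wild-type, ABHD12−/− or ABHD16A−/− mice. 2 x 10^6 cells plated and adhered 2 h at 37 °C. Washed, then test compound (1 μM) or DMSO given for 4 h in serum-free, phenol red-free RPMI. LPS 5 μg/mL in PBS for 7 h. Media (4 mL) and cells extracted with CHCl3:MeOH. Lipids quantified by LC-MS MRM against internal standards, normalized to cell number.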

[14] = tested on: ABHD16A/BAT5; conditions: read-out: IC50, competitive ABPP; uncharacterized 60 kDa membrane enzyme tentatively identified as ABHD16A/BAT5; cited from earlier work
[15] = tested on: ABHD12; conditions: read-out: IC50, competitive ABPP; brain serine hydrolases; cited from earlier work
[16] = molecular target: T3, ABHD16A (WT and S355A mutant) (Homo sapiens, UniProt O95870); assay: activity-dependent labeling of ABHD16A in transfected HEK293T cell lysates; format: binding; conditions: 0.2 µM, 30 min, 37 °C
T3 sequence (O95870 1-558): T1 sequence (O95870 1-558)

[17] = ABHD12−/− macrophages, pre-treatment 1 μM
[18] = ABHD16A−/− macrophages, basal or LPS stimulation, 1 µM
[19] = wild-type macrophages, pre-treatment 1 μM, LPS 5 μg/mL, 7 h

CCCCCCCCCCCCCC1OC(=O)/C1=C\CCCCC(N)=O (centres unmarked) [KC01]
partial inhibition of a handful of additional off-targets (ABPP-SILAC) [1]: 50–80% | light:heavy ratio for ABHD16A (ABPP-SILAC) [2]: 0.02 | inhibition of ABHD16A in LCLs by gel-based ABPP [3]: confirmed inhibition | IC50 [4]: 200 to 500 nM | PS lipase activity of macrophage membrane proteomes [5]: blocked | cellular lyso-PSs versus DMSO-treated control cells [6]: significant reductions | other lipids (PSs, PCs, PEs, lyso-PCs, lyso-PEs, MAGs) [6]: No changes | secreted lyso-PSs (18:1 and 18:0) ([6]; serum-free media): decreased | IC50 [7]: ~300 nM | IC50 [8]: 69 to 105 nM | LPS-induced increases in cytokine secretion [9, 17]: blocked | secreted proinflammatory cytokines (IL-6 and TNF-α) [9, 18]: no changes | LPS-induced cytokine release [9, 19]: significantly blunted | IC50 [10]: 200 to 500 nM | PS lipase activity of LCL membrane proteomes [11]: inhibited | secreted lyso-PSs of the ABHD12-null LCL ([12]; PHARC subject-derived LCL): significantly lowered | cellular lyso-PSs of LCLs ([12]; all LCLs): decreased cellular lyso-PSs | LPS-induced increases in lyso-PSs [13, 17]: blocked | cellular or secreted lyso-PS and other measured lipids [13, 18]: no changes | basal and LPS-induced increases in cellular and secreted lyso-PSs [13, 19]: reduced

CCCCCCCCCCC[C@@H](C[C@@H]1OC(=O)[C@H]1CCCCCC)OC(=O)[C@H](CC(C)C)NC=O [THL, tetrahydrolipstatin]
IC50 [14]: ~100 nM | IC50 [15]: ~100 nM

CCCCCCCCCCCCCC1OC(=O)/C1=C\CCCC(=O)NCCCCCNC(=O)c1ccc(-c2c3ccc(=[N+](C)C)cc-3oc3cc(N(C)C)ccc23)c(C(=O)[O-])c1 (centres unmarked) [WHP01]
labeling of ABHD16A by fluorescent probe [16]: labeled WT-ABHD16A but not the catalytic serine S355A mutant
